Experimental data published in ChEMBL document CHEMBL2331169, “Search for α3β₂/₃γ2 subtype selective ligands that are stable on human liver microsomes” (Bioorg Med Chem, 2013).
Active and inactive are the calls of the source. The rule behind the calls is not given here.

Key:
Rattus norvegicus [1] = assay: Sedative activity in rat assessed as reduction of D-amphetamine sulfate-induced locomotion at 3 mg/kg, ip administered 20 mins prior to testing measured for 90 mins relative to vehicle-treated control; assay type: functional, organism-based; set-up: dose 3 mg/kg
In short: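 Rats kept ≥10 days on a reversed light/dark cycle. Drug or saline (2 ml/kg) given i.p. 20 min before an open-field arena; spontaneous x–y locomotion recorded 30 min by beam breaks. D-amphetamine sulfate 0.5 mg/kg i.p. then given, and locomotion recorded a further 90 min.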

Rattus norvegicus [2] = assay: Anxiolytic activity in rat assessed as increase in time spent in lighted area at 3 mg/kg, ip administered 20 mins prior to testing measured for 30 mins by light/dark cycle test relative to vehicle-treated control; assay type: functional, organism-based; set-up: dose 3 mg/kg
[3] = Metabolic stability in heat inactivated human liver microsomes assessed as compound remaining at 10 uM measured at 60 mins by LC-MS/MS analysis relative to control; assay type: ADME, Microsome; settings: read-out: Stability
In short: (§1)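 Control incubation with heat-inactivated human liver microsomes (0.5 mg protein/ml) in 100 mM phosphate pH 7.4, 37 °C, sampled at 0 and 60 min. Samples quenched in acetonitrile with internal standard and analysed by LC-MS/MS. Percent remaining is the peak-area ratio relative to 0 min ×100; duplicates.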

[4] = Metabolic stability in human liver microsomes assessed as compound remaining at 10 uM measured at 60 mins by LC-MS/MS analysis relative to control; assay type: ADME, Microsome; settings: read-out: Stability
In short: (§2)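 Pooled human liver microsomes (150 donors, 0.5 mg protein/ml) with 2.5 mM NADPH and 3.3 mM MgCl2 in 100 mM phosphate pH 7.4, 0.1% DMSO final, 37 °C, reaction started with microsomes. Aliquots quenched in cold acetonitrile with internal standard; LC-MS/MS in positive-ion ESI MRM mode. Percent remaining is analyte/internal-standard peak-area ratio versus 0 min ×100; duplicates.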

[5] = Metabolic stability in human liver microsomes assessed as compound remaining at 10 uM measured at 30 mins by LC-MS/MS analysis relative to control; assay type: ADME, Microsome; settings: read-out: Stability; in short: as §2
[6] = Metabolic stability in human liver microsomes assessed as compound remaining at 10 uM measured at 15 mins by LC-MS/MS analysis relative to control; assay type: ADME, Microsome; settings: read-out: Stability; in short: as §2
[7] = Metabolic stability in heat inactivated human liver microsomes assessed as compound remaining at 1 uM measured at 60 mins by LC-MS/MS analysis relative to control; assay type: ADME, Microsome; settings: heat-inactivated liver microsomes, read-out: Stability; in short: as §1
[8] = Metabolic stability in human liver microsomes assessed as compound remaining at 1 uM measured at 60 mins by LC-MS/MS analysis relative to control; assay type: ADME, Microsome; settings: liver microsomes, read-out: Stability; in short: as §2
[9] = Metabolic stability in human liver microsomes assessed as compound remaining at 1 uM measured at 30 mins by LC-MS/MS analysis relative to control; assay type: ADME, Microsome; settings: liver microsomes, read-out: Stability; in short: as §2
[10] = Metabolic stability in human liver microsomes assessed as compound remaining at 1 uM measured at 15 mins by LC-MS/MS analysis relative to control; assay type: ADME, Microsome; settings: read-out: Stability; in short: as §2
[11] = biological target: T1, GABA A receptor alpha-5/beta-3/gamma-2 (Rattus norvegicus) (UniProt P18508+P19969+P63079); assay: Agonist activity at rat GABAA alpha5beta3gamma2 receptor expressed in Xenopus oocytes assessed as stimulation of GABA-induced chloride current at 1 uM incubated 30 secs prior to GABA induction measured after 15 mins by two-electrode voltage clamp assay relative to control; assay type: cell-based; settings: Oocyte
In short: (§3)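 Rat GABAA β3 and γ2 cDNAs plus α1, α2, α3 or α5 cDNA injected into Xenopus oocytes; follicle layers removed 36 h later. Two-electrode recording with […]-filled electrodes; oocytes perfused with Ringer (90 mM NaCl, 5 mM HEPES pH 7.4, 1 mM MgCl2, KCl, CaCl2) switched to GABA at EC3 with drug (0.1% DMSO final). Mean ± SEM, 3–4 oocytes, ≥2 batches.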

[12] = biological target: T1, GABA A receptor alpha-5/beta-3/gamma-2 (Rattus norvegicus); assay: Agonist activity at rat GABAA alpha5beta3gamma2 receptor expressed in Xenopus oocytes assessed as stimulation of GABA-induced chloride current at 100 nM incubated 30 secs prior to GABA induction measured after 15 mins by two-electrode voltage clamp assay relative to control; assay type: cell-based; settings: Oocyte; in short: as §3
[13] = biological target: Gamma-aminobutyric acid receptor subunit alpha-3 (Rattus norvegicus) (UniProt P20236); assay: Agonist activity at rat GABAA alpha3beta3gamma2 receptor expressed in Xenopus oocytes assessed as stimulation of GABA-induced chloride current at 1 uM incubated 30 secs prior to GABA induction measured after 15 mins by two-electrode voltage clamp assay relative to control; assay type: cell-based; settings: Oocyte; in short: as §3
[14] = biological target: Gamma-aminobutyric acid receptor subunit alpha-3 (Rattus norvegicus) (UniProt P20236); assay: Agonist activity at rat GABAA alpha3beta3gamma2 receptor expressed in Xenopus oocytes assessed as stimulation of GABA-induced chloride current at 100 nM incubated 30 secs prior to GABA induction measured after 15 mins by two-electrode voltage clamp assay relative to control; assay type: cell-based; settings: Oocyte; in short: as §3
[15] = biological target: T2, GABA A receptor alpha-2/beta-2/gamma-2 (Rattus norvegicus) (UniProt P18508+P23576+P63138); assay: Agonist activity at rat GABAA alpha2beta3gamma2 receptor expressed in Xenopus oocytes assessed as stimulation of GABA-induced chloride current at 1 uM incubated 30 secs prior to GABA induction measured after 15 mins by two-electrode voltage clamp assay relative to control; assay type: cell-based; settings: Oocyte; in short: as §3
[16] = biological target: T2, GABA A receptor alpha-2/beta-2/gamma-2 (Rattus norvegicus); assay: Agonist activity at rat GABAA alpha2beta3gamma2 receptor expressed in Xenopus oocytes assessed as stimulation of GABA-induced chloride current at 100 nM incubated 30 secs prior to GABA induction measured after 15 mins by two-electrode voltage clamp assay relative to control; assay type: cell-based; settings: Oocyte; in short: as §3
[17] = biological target: T3, GABA-A receptor; alpha-1/beta-2/gamma-2 (Rattus norvegicus) (UniProt P18508+P62813+P63138); assay: Agonist activity at rat GABAA alpha1beta3gamma2 receptor expressed in Xenopus oocytes assessed as stimulation of GABA-induced chloride current at 1 uM incubated 30 secs prior to GABA induction measured after 15 mins by two-electrode voltage clamp assay relative to control; assay type: cell-based; settings: Oocyte; in short: as §3
[18] = biological target: T3, GABA-A receptor; alpha-1/beta-2/gamma-2 (Rattus norvegicus); assay: Agonist activity at rat GABAA alpha1beta3gamma2 receptor expressed in Xenopus oocytes assessed as stimulation of GABA-induced chloride current at 100 nM incubated 30 secs prior to GABA induction measured after 15 mins by two-electrode voltage clamp assay relative to control; assay type: cell-based; settings: Oocyte; in short: as §3

Sequence of Gamma-aminobutyric acid receptor subunit alpha-3 (Rattus norvegicus) (P20236 whole entry): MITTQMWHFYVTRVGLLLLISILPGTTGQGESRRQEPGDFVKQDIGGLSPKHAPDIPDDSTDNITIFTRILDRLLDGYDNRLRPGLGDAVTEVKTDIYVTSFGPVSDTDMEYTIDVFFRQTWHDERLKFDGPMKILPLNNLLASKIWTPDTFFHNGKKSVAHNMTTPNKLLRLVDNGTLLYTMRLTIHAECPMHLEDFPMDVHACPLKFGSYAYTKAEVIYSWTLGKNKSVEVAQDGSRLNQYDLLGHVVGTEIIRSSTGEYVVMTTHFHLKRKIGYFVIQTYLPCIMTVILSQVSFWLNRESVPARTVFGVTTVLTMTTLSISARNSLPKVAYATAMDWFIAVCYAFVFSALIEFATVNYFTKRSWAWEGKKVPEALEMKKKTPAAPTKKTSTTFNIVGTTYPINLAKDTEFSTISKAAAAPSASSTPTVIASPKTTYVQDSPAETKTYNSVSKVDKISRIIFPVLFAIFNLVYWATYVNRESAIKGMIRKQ

CN1C(=O)CN=C(c2ccccc2)c2cc(Cl)ccc21
Activity (Rattus norvegicus [1]): Active | Activity (Rattus norvegicus [2]): Active

C#Cc1ccc2c(c1)C(c1ccccc1F)=NCc1c(C(=O)OCC)ncn1-2
remaining at 1 h, 10 µM [3]: 110% | remaining at 1 h, 10 µM [4]: 0.6% | remaining at 0.5 h, 10 µM [5]: 3.6% | remaining at 0.25 h, 10 µM [6]: 20% | remaining at 1 h, 1 µM [7]: 102% | remaining at 1 h, 1 µM [8]: 0.3% | remaining at 0.5 h, 1 µM [9]: 2.2% | remaining at 0.25 h, 1 µM [10]: 13.5%

C#Cc1ccc2c(c1)C(c1ccccc1)=NCc1c(C(=O)O)ncn1-2
remaining at 1 h, 10 µM [3]: 97.2% | remaining at 1 h, 10 µM [4]: 94.8% | remaining at 0.5 h, 10 µM [5]: 94.8% | remaining at 0.25 h, 10 µM [6]: 95.3% | remaining at 1 h, 1 µM [7]: 106% | remaining at 1 h, 1 µM [8]: 111% | remaining at 0.5 h, 1 µM [9]: 110% | remaining at 0.25 h, 1 µM [10]: 108%

C#Cc1ccc2c(c1)C(c1ccccc1F)=NCc1c(-c3nc(C(C)C)no3)ncn1-2
Activity [11]: 331% | Activity [12]: 239% | Activity [13]: 460% | Activity [14]: 226% | Activity [15]: 225% | Activity [16]: 154% | Activity [17]: 234% | Activity [18]: 140%

C#Cc1ccc2c(c1)C(c1ccccn1)=NCc1c(-c3nc(C(C)C)no3)ncn1-2
Activity [11]: 252% | Activity [12]: 130% | Activity [13]: 375% | Activity [14]: 143% | Activity [15]: 236% | Activity [16]: 139% | Activity [17]: 178% | Activity [18]: 117% | remaining at 1 h, 10 µM [3]: 91.7% | remaining at 1 h, 10 µM [4]: 95.1% | remaining at 0.5 h, 10 µM [5]: 99.3% | remaining at 0.25 h, 10 µM [6]: 106% | remaining at 1 h, 1 µM [7]: 113% | remaining at 1 h, 1 µM [8]: 89.5% | remaining at 0.5 h, 1 µM [9]: 98.7% | remaining at 0.25 h, 1 µM [10]: 97.8%

C#Cc1ccc2c(c1)C(c1ccccc1)=NCc1c(C(=O)NC)ncn1-2
Activity [11]: 307% | Activity [12]: 257% | Activity [13]: 831% | Activity [14]: 412% | Activity [15]: 287% | Activity [16]: 211% | Activity [17]: 192% | Activity [18]: 132% | remaining at 1 h, 10 µM [3]: 114% | remaining at 1 h, 10 µM [4]: 82.8% | remaining at 0.5 h, 10 µM [5]: 104% | remaining at 0.25 h, 10 µM [6]: 107% | remaining at 1 h, 1 µM [7]: 114% | remaining at 1 h, 1 µM [8]: 5.2% | remaining at 0.5 h, 1 µM [9]: 37.5% | remaining at 0.25 h, 1 µM [10]: 87.3%
